Among the data in ChEMBL document CHEMBL3769331, “Discovery of a new selective inhibitor of A Disintegrin And Metalloprotease 10 (ADAM-10) able to reduce the shedding of NKG2D ligands in Hodgkin's lymphoma cell models” (Eur J Med Chem, 2016) are IC50 and viability values, retold here.

Series [1] concerns the target T1, Disintegrin and metalloproteinase domain-containing protein 10 (Homo sapiens, UniProt O14672).
T1 sequence (O14672 whole entry): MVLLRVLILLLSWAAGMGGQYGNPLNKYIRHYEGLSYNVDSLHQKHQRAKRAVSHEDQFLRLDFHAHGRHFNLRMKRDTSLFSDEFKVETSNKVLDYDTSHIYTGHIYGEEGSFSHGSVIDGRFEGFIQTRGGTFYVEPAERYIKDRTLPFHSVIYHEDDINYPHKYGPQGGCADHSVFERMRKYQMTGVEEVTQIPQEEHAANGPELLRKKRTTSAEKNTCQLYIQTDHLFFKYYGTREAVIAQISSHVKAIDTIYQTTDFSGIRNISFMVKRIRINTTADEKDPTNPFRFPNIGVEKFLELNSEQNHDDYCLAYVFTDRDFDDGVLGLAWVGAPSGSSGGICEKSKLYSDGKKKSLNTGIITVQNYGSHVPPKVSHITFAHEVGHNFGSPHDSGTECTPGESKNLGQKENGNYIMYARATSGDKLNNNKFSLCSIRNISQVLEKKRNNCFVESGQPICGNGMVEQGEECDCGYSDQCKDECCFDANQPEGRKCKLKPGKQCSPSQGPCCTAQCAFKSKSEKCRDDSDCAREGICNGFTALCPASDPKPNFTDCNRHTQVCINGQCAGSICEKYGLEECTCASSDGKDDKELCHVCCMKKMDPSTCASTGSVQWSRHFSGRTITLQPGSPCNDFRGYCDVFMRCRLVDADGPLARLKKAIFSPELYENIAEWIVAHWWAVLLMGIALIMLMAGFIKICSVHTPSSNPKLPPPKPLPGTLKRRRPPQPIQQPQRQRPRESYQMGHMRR
In words: Inhibition of ADAM-10 in human L540 cells assessed as reduction in pervanadate-induced soluble MICB shedding after 24 hrs by ELISA. It is filed as cell-based, L-540. The gist of the method: (§1)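 Supernatants taken from HL cultures before and after 24 h inhibitor exposure, 10 to 0.1 µM. 100 µM sodium orthovanadate was activated to pervanadate with 100 µM H2O2 and added for 40 min before harvest. Soluble MIC-B measured by ELISA against a MIC-B/Fc chimera standard curve. The DMSO+pervanadate supernatant was set as 100% shedding. Triplicate wells, 3 independent experiments.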
A general note: ELISA stands for enzyme-linked immunosorbent assay.

For series [2], the target named is T1, Disintegrin and metalloproteinase domain-containing protein 10. The series can be described thus: Inhibition of ADAM-10 in human KM-H2 cells assessed as reduction in pervanadate-induced soluble MICB shedding after 24 hrs by ELISA. It is filed as cell-based. The gist of the method:
as §1

For series [3] the target is unchanged. In words: Inhibition of ADAM-10 in human L428 cells assessed as reduction in pervanadate-induced soluble MICB shedding after 24 hrs by ELISA. In kind it is cell-based, L-428. The gist of the method:
as §1

Series [4] deals with Matrix metalloproteinase-9 (Homo sapiens, UniProt P14780). The series can be described thus: Inhibition of recombinant human MMP-9 using Mca-Lys-Pro-Leu-Gly-Leu-Dap(Dnp)-Ala-Arg-NH2 as substrate after 3 hrs by fluorometric assay. In outline:
(§2)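 Pro-MMPs were activated with APMA: MMP-1 2 mM for 2 h, MMP-2 2 mM for 1 h, MMP-9 1 mM for 1 h, all at 37 °C. Final enzyme: MMP-1 2.0 nM, MMP-2 0.56 nM, MMP-9 1.3 nM. Enzyme was preincubated with inhibitor for 3 h at 25 °C in Tris 50 mM pH 7.5, NaCl 150 mM, CaCl2 10 mM, Brij-35 0.05%, DMSO 1%. Substrate final 2 µM. Fluorescence (ex 325/em 400 nm) read every 15 s for 20 min. Duplicates; IC50 from vi/vo = 1/(1+[I]/IC50).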

The target of series [5] is 72 kDa type IV collagenase (Homo sapiens, UniProt P08253). The series can be described thus: Inhibition of recombinant human MMP-2 using Mca-Lys-Pro-Leu-Gly-Leu-Dap(Dnp)-Ala-Arg-NH2 as substrate after 3 hrs by fluorometric assay. The gist of the method:
as §2

The nature of series [6]: Cytotoxicity against human L428 cells assessed as cell viability at 10 uM after 72 to 96 hrs by JC-1 staining-based fluorescence assay. Also noted: species or system L-428. The conditions noted are these: read-out: Activity. In outline:
(§3)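 HL cell lines from DSMZ exposed to inhibitor at 10 µM for 72 and 96 h. Viability read as mitochondrial potential by staining with the dual-emission fluorescent probe JC-1.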

The target of series [7] is T1, Disintegrin and metalloproteinase domain-containing protein 10. In words: Inhibition of ADAM-10 in human KM-H2 cells assessed as reduction in pervanadate-induced soluble ULBP3 shedding after 24 hrs by ELISA. It is filed as cell-based. In outline: (§4)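 Supernatants collected before and after 24 h inhibitor exposure, 10 to 0.1 µM. 100 µM sodium orthovanadate was activated to pervanadate with 100 µM H2O2 and added for 40 min before harvest. Soluble ULBP3 or ALCAM measured by ELISA.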

For series [8] the target is unchanged. In words: Inhibition of ADAM-10 in human L540 cells assessed as reduction in pervanadate-induced soluble ULBP3 shedding after 24 hrs by ELISA. It is filed as cell-based, L-540. In outline:
as §4

For series [9], the target named is T2, Disintegrin and metalloproteinase domain-containing protein 17 (Homo sapiens, UniProt P78536). In words: Inhibition of recombinant human ADAM-17 using Mca-Lys-Pro-Leu-Gly-Leu-Dap(Dnp)-Ala-Arg-NH2 as substrate after 30 mins by fluorometric assay. In outline:
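Recombinant human ADAM-17, final 5 nM, preincubated with inhibitor for 30 min at 37 °C in Tris 25 mM pH 9, ZnCl2 25 µM, Brij-35 0.005%. Substrate final 2 µM. Fluorescence (ex 325/em 400 nm) read every 15 s for 20 min. Duplicates; IC50 from vi/vo = 1/(1+[I]/IC50).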

Series [10] can be described thus: Cytotoxicity against human KM-H2 cells assessed as cell viability at 10 uM after 72 to 96 hrs by JC-1 staining-based fluorescence assay. The following applies: read-out: Activity. In outline: as §3
Series [11] addresses T2, Disintegrin and metalloproteinase domain-containing protein 17. The series can be described thus: Inhibition of ADAM-17 in human L428 cells assessed as reduction in pervanadate-induced soluble ALCAM shedding after 24 hrs by ELISA. It is filed as cell-based, L-428. The gist of the method:
as §4

The target of series [12] is T1, Disintegrin and metalloproteinase domain-containing protein 10. In words: Inhibition of recombinant human ADAM-10 using Mca-Lys-Pro-Leu-Gly-Leu-Dap(Dnp)-Ala-Arg-NH2 as substrate after 1 hr by fluorometric assay. The gist of the method:
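Recombinant human ADAM-10, final 20 nM, preincubated with inhibitor for 1 h at 37 °C in Tris 25 mM pH 9, ZnCl2 25 µM, Brij-35 0.005%. Substrate final 10 µM. Fluorescence (ex 325/em 400 nm) read every 15 s for 20 min. Duplicates; IC50 from vi/vo = 1/(1+[I]/IC50).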

Series [13] has as its target T2, Disintegrin and metalloproteinase domain-containing protein 17. The series can be described thus: Inhibition of ADAM-17 in human KM-H2 cells assessed as reduction in pervanadate-induced soluble ALCAM shedding after 24 hrs by ELISA. It is filed as cell-based. The gist of the method: as §4
Another series concerns the target T3, Interstitial collagenase (Homo sapiens, UniProt P03956).
T3 sequence (P03956 whole entry): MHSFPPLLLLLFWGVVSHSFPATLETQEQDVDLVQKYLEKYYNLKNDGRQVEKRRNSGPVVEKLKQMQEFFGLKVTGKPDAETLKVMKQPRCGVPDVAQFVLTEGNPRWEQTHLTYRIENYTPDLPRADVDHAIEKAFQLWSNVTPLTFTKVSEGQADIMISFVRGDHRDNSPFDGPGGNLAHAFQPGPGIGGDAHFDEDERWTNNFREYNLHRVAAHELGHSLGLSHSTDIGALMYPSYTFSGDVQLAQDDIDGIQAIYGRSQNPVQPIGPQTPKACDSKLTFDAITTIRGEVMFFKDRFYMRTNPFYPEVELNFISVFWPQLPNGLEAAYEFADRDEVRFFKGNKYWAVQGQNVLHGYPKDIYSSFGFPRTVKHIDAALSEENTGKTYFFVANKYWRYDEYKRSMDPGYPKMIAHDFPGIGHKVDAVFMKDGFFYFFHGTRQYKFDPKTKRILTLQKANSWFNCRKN
The series can be described thus: Inhibition of human MMP-1 using Mca-Lys-Pro-Leu-Gly-Leu-Dap(Dnp)-Ala-Arg-NH2 as substrate after 3 hrs by fluorometric assay. The gist of the method: as §2

Series [14] can be described thus: Cytotoxicity against human L540 cells assessed as cell viability at 10 uM after 72 to 96 hrs by JC-1 staining-based fluorescence assay. Details: species or system L-540. The conditions noted are these: read-out: Activity. The gist of the method:
as §3

The target in series [15] is T1, Disintegrin and metalloproteinase domain-containing protein 10. In words: Inhibition of ADAM-10 in human L428 cells assessed as reduction in pervanadate-induced soluble ULBP3 shedding after 24 hrs by ELISA. It is filed as cell-based, L-428. In outline:
as §4

The target of series [16] is Matrix metalloproteinase-14 (Homo sapiens, UniProt P50281). The series can be described thus: Inhibition of recombinant human MMP-14 using Mca-Lys-Pro-Leu-Gly-Leu-Dap(Dnp)-Ala-Arg-NH2 as substrate after 3 hrs by fluorometric assay. In outline:
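MMP-14 catalytic domain, final 1.0 nM, preincubated with inhibitor for 3 h at 25 °C in Tris 50 mM pH 7.5, NaCl 150 mM, CaCl2 10 mM, Brij-35 0.05%, DMSO 1%. Substrate final 2 µM. Fluorescence (ex 325/em 400 nm) read every 15 s for 20 min. Duplicates; IC50 from the vi/vo equation.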

Some results are limits rather than exact numbers.

Chain of Matrix metalloproteinase-9 (P14780 whole entry): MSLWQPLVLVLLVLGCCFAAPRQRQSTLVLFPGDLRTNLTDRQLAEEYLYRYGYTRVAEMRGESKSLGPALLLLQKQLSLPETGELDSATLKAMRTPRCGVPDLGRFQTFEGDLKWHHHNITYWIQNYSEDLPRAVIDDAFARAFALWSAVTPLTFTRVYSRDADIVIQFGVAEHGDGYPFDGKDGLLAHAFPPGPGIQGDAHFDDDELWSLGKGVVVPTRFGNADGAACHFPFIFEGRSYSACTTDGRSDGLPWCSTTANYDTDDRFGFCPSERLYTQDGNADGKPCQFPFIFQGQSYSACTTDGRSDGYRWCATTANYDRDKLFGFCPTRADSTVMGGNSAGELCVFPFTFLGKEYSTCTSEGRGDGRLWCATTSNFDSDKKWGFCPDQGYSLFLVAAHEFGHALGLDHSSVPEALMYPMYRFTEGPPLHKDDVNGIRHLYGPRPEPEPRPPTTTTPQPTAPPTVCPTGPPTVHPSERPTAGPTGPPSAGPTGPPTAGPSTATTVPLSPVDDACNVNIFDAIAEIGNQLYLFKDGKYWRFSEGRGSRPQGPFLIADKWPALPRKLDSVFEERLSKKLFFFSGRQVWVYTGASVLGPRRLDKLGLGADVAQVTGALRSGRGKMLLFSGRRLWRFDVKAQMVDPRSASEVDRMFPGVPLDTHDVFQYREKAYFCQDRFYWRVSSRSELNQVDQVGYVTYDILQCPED
Chain of 72 kDa type IV collagenase (P08253 whole entry): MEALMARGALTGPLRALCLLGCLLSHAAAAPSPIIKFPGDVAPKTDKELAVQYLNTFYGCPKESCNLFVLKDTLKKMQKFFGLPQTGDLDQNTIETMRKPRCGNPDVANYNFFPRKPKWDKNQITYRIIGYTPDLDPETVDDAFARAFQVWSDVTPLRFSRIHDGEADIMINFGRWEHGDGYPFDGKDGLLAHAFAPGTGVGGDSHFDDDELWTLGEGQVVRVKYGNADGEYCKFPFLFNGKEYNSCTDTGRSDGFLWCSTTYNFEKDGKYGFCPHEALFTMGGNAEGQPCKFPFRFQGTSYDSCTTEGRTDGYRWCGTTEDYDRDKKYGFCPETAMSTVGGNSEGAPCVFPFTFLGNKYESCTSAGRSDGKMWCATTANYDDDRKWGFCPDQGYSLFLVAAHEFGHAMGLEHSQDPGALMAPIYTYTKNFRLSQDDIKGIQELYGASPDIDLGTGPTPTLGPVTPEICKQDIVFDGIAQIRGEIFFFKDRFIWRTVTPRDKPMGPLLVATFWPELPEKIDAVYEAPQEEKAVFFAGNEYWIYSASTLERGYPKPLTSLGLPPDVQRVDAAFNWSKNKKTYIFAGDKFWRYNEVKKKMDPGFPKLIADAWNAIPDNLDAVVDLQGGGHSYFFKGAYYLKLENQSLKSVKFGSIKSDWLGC
T2 sequence (P78536 whole entry, the tested form may be a part): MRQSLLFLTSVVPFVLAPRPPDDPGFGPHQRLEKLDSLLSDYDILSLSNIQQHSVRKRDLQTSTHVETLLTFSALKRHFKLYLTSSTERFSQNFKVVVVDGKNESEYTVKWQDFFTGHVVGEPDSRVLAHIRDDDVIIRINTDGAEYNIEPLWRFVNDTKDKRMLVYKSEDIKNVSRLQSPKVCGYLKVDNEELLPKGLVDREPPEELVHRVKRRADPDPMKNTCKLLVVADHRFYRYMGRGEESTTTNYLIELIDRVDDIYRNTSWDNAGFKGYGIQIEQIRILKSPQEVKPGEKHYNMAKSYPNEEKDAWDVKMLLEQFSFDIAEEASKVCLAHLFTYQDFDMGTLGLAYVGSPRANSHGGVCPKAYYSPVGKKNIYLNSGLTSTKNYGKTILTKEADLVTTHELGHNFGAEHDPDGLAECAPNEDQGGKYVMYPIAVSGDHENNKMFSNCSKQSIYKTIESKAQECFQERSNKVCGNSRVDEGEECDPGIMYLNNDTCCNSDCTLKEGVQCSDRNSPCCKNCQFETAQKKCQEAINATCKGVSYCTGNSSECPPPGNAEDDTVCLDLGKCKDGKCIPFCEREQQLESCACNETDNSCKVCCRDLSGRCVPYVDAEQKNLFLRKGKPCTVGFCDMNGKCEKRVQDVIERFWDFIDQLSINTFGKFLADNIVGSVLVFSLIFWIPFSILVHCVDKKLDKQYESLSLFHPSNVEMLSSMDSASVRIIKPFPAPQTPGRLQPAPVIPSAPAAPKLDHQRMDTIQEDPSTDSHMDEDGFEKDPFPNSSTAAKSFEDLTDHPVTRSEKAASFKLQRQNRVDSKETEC

The term IC50 denotes the concentration needed to halve the response being measured. As to `Cc1cc(C#N)ccc1N1CCN(S(=O)(=O)N2CSC[C@@H]2C(=O)NO)CC1`, the half-inhibitory concentration (IC50) stood at 7 µM in [1]; 5 µM in series [2]; 5 µM in series [3]; 24 µM in series [4]; 5.4 µM in [5]; 7 µM in [7]. For the same compound, the IC50 in series [8] was 7 µM; in series [9] it was 1.5 µM; in series [11] it was 12 µM; in [12], 0.04 µM; in series [13] it was 10 µM; at Interstitial collagenase it was 346 µM. For the same compound, the IC50 in series [15] turned out to be 5 µM; in series [16] it was 100 µM. Also, the viability at 10 µM in series [6], in series [10] and in series [14] was above 96% in each case.

As for `O=C(NCCC[C@@H](NS(=O)(=O)c1ccc(OCc2cc(Br)cc(Br)c2)cc1)C(=O)NO)OCc1ccccc1`, the IC50 is 15 µM in [1]; 15 µM in series [2]; 15 µM in series [3]; 15 µM in [7]; 12 µM in series [8]; 0.1 µM in [11]. Also, the 50% inhibitory concentration (IC50) was 0.5 µM in series [13] and 10 µM in [15]. Besides, the viability at 10 µM in series [6], in series [10] and in series [14] was above 96% in each case.

With `Cc1cc(C#N)ccc1N1CCN(S(=O)(=O)N[C@H](CCCNC(=O)OCc2ccccc2)C(=O)NO)CC1`, the half-inhibitory concentration (IC50) came out at 12 µM in [1]; 7 µM in series [2]; 7 µM in [3]; 4.5 µM in series [4]; 0.37 µM in series [5]; 10 µM in series [7]. For the same compound, the half-inhibitory concentration (IC50) was 10 µM in series [8]; 0.09 µM in [9]; 1 µM in series [11]; 0.0092 µM in series [12]; 1 µM in [13]; above 200 µM at Interstitial collagenase. Further, the figures for the IC50 in [15] and in series [16] were 10 µM and 50 µM, respectively. For the same compound, the viability at 10 µM in [6], in [10] and in series [14] was above 96% in each case.

On to `CNC(=O)[C@@H](NC(=O)[C@H](CCCc1ccccc1)[C@H](C)N(O)C=O)C(C)(C)C`, for which the IC50 in [1] came to 12 µM; in [2] it was 12 µM; in series [3], 12 µM; in series [4], 0.0051 µM; in series [5], 0.0021 µM; in [7] it was 10 µM. Further, the concentration for half-maximal inhibition (IC50) in series [8] was 10 µM; in series [9] it was 0.86 µM; in series [11], 10 µM; in series [12] it was 0.027 µM; in [13], 10 µM; against Interstitial collagenase, 0.125 µM. For the same compound, the IC50 was found to be 15 µM in [15] and 0.088 µM in series [16].
